# According to ChEMBL document CHEMBL1156358, “Inhibition of leukocyte functions by the alkaloid isaindigotone from Isatis indigotica and some new synthetic derivatives” (J Nat Prod, 2001):
# Calls of active or inactive are those of the source. No cut-off for these calls is given here.
# Columns and labels:
# [1] = biological target: T1, Polyunsaturated fatty acid 5-lipoxygenase (Homo sapiens) (UniProt P09917); assay: Inhibition of 5LO-mediated LTB4 production in calcium ionophore A23187-stimulated human neutrophils at 10 uM by RIA
# T1 sequence (whole entry): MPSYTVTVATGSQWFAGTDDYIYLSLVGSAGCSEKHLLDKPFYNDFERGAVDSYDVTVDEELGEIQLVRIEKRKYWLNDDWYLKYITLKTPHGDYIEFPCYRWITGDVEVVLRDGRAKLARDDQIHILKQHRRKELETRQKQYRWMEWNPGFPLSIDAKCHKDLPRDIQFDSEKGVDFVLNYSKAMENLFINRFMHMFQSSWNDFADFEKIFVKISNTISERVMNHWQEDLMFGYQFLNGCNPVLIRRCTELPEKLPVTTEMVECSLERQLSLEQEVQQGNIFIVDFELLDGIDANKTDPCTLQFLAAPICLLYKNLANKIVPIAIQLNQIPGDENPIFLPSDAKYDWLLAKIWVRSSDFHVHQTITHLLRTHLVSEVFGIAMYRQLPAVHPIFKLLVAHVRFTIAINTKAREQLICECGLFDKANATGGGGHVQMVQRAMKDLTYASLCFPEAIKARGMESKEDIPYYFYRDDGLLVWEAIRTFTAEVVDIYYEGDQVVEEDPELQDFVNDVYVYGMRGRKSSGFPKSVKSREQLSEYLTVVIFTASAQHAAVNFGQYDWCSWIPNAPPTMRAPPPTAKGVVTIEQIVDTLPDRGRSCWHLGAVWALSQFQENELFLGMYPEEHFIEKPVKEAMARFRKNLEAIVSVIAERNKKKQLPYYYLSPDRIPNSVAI
# [2] = Cytotoxicity against human neutrophils at 10 uM by MTT assay; format: cell-based; conditions: neutrophil
# [3] = system: Neutrophil; assay: (§1) Antioxidant activity against hypoxanthine / xanthine oxidase system-stimulated superoxide radical generation in human neutrophils; format: functional, cell-based
# [4] = Antioxidant activity against 12-O-tetradecanoylphorbol-13-acetate-stimulated superoxide radical generation in human neutrophils assessed as chemiluminescence unit per 10^6 cells at 10 uM; format: functional, Neutrophil; design: unit not given here
# Method in brief: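 Human neutrophils (2.5×10^6 cells/mL) were loaded with luminol (40 µM) and stimulated with TPA (1 µM) for 7 min. Chemiluminescence was recorded, with compounds at 10 µM. Controls were stimulated cells given vehicle. Data are mean ± SEM.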
# [5] = system: RAW264.7; assay: Antiinflammatory activity against LPS-stimulated mouse RAW264.7 cells assessed as nitrite accumulation after 20 hrs by fluorimetry; format: functional, cell-based; conditions: RAW264.7, 20 h
# Method in brief: (§2)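 Mouse RAW 264.7 cells (2×10^6/mL) in DMEM plus 10% FBS were stimulated for 20 h with E. coli LPS (1 µg/mL), with compound or 1% v/v methanol vehicle. Nitrite in 10 µL supernatant was read fluorometrically after 10 min in the dark with 2,3-diaminonaphthalene (0.05 mg/mL in 0.62 M HCl). Single-point tests used 10 µM, given as mean ± SEM (n = 9-12). IC50s carry 95% confidence limits.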
# [6] = Antioxidant activity in cytochalasin B and fMLP-stimulated human neutrophils assessed as inhibition of p-nitrophenol-induced elastase activity at 10 uM
# [7] = system: RAW264.7; assay: Antiinflammatory activity against LPS-stimulated mouse RAW264.7 cells assessed as PGE2 accumulation at 10 uM after 20 hrs by RIA relative to control; format: functional
# Method in brief: (§3)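 RAW 264.7 mouse macrophages (2×10^6/mL) in DMEM with 10% foetal bovine serum were stimulated with E. coli LPS (1 µg/mL) for 20 h alongside compound or vehicle (methanol, 1% v/v). Supernatant PGE2 was measured by radioimmunoassay. Single-point tests used 10 µM, reported as mean ± SEM (n = 9-12) against vehicle-treated stimulated cells. IC50 values carry 95% confidence limits.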
# [8] = system: RAW264.7; assay: Antiinflammatory activity against LPS-stimulated mouse RAW264.7 cells assessed as nitrite accumulation at 10 uM after 20 hrs by fluorimetry relative to control; format: functional
# Method in brief: as §2
# [9] = system: RAW264.7; assay: Antiinflammatory activity against LPS-stimulated mouse RAW264.7 cells assessed as PGE2 accumulation after 20 hrs by RIA; format: functional, cell-based; conditions: RAW264.7, 20 h
# Method in brief: as §3
# [10] = system: Neutrophil; assay: (§4) Antioxidant activity against 12-O-tetradecanoylphorbol-13-acetate-stimulated superoxide radical generation in human neutrophils; format: functional, cell-based
# [11] = as §4; format: functional, cell-based; conditions: Neutrophil
# [12] = as §1; format: functional, cell-based; conditions: Neutrophil
# [13] = biological target: T1, Polyunsaturated fatty acid 5-lipoxygenase (Homo sapiens); assay: (§5) Inhibition of 5LO-mediated LTB4 production in human neutrophils by RIA
# [14] = biological target: T2, Polyunsaturated fatty acid 5-lipoxygenase (Homo sapiens, UniProt P09917); assay: as §5
# T2 sequence (P09917 whole entry): T1 sequence (whole entry)
smiles,measurement,setting,value
O=c1c2ccccc2nc2n1CC/C2=C\c1ccccc1,Activity,[1],61.6 ng/mL
same,Activity,[2],Non-toxic
same,Activity,[3],inactive
same,Activity,[4],2960.4
same,IC50,[5],> 10000 nM
same,Activity,[6],19.1 nmol/mL
same,Activity,[7],4.8 ng/mL
same,Activity,[8],337.1 ng/mL
CS(=O)(=O)Nc1ccc([N+](=O)[O-])cc1OC1CCCCC1 [NS-398],IC50,[5],> 10000 nM
same,IC50,[9],2.1 nM
same,Activity,[7],3.7 ng/mL
O=c1c2ccccc2nc2n1CC/C2=C\c1ccc(F)cc1,Activity,[1],58.9 ng/mL
same,Activity,[2],Non-toxic
same,Activity,[3],inactive
same,Activity,[4],3221.7
same,IC50,[5],> 10000 nM
same,IC50,[9],80 nM
same,Activity,[6],19.7 nmol/mL
same,Activity,[7],5.7 ng/mL
same,Activity,[8],438 ng/mL
O=c1c2ccccc2nc2n1CC/C2=C\c1ccc(O)cc1,Activity,[1],55.9 ng/mL
same,Activity,[2],Non-toxic
same,Activity,[3],inactive
same,Activity,[4],3269.2
same,IC50,[5],> 10000 nM
same,IC50,[9],> 10000 nM
same,Activity,[6],16.9 nmol/mL
same,Activity,[7],15.4 ng/mL
same,Activity,[8],429.8 ng/mL
COc1cc(/C=C2\CCn3c2nc2ccccc2c3=O)cc(OC)c1O [ISAINDIGOTONE],Activity,[10],Dose-dependent effect
same,IC50,[11],41.8 nM
same,Activity,[1],4.2 ng/mL
same,Activity,[2],Non-toxic
same,IC50,[12],42.2 nM
same,Activity,[4],570.6
same,IC50,[5],> 10000 nM
same,IC50,[9],> 10000 nM
same,Activity,[6],19.3 nmol/mL
same,Activity,[13],Dose-dependent effect
same,IC50,[14],40 nM
same,Activity,[7],20.3 ng/mL
same,Activity,[8],459.3 ng/mL
O=c1c2ccccc2nc2n1CC/C2=C\c1ccc(C(F)(F)F)cc1,Activity,[1],57.9 ng/mL
same,Activity,[2],Non-toxic
same,Activity,[3],inactive
same,Activity,[4],4101.1
same,IC50,[5],> 10000 nM
same,IC50,[9],> 10000 nM
same,Activity,[6],19.3 nmol/mL
same,Activity,[7],15.6 ng/mL
same,Activity,[8],448 ng/mL
CC(=N)NCc1cccc(CN)c1 [1400W],IC50,[5],300 nM
same,IC50,[9],> 10000 nM
same,Activity,[8],11.6 ng/mL
COc1cc(/C=C2\CCn3c2nc2ccccc2c3=O)cc(OC)c1,Activity,[1],58.4 ng/mL
same,Activity,[2],Non-toxic
same,Activity,[3],inactive
same,Activity,[4],4150.7
same,IC50,[5],> 10000 nM
same,IC50,[9],> 10000 nM
same,Activity,[6],16.8 nmol/mL
same,Activity,[7],14.8 ng/mL
same,Activity,[8],437.2 ng/mL
CC(=O)Oc1ccc(/C=C2\CCn3c2nc2ccccc2c3=O)cc1,Activity,[1],59.8 ng/mL
same,Activity,[2],Non-toxic
same,Activity,[3],inactive
same,Activity,[4],2636.4
same,IC50,[5],1800 nM
same,Activity,[6],19.2 nmol/mL
same,Activity,[7],9.9 ng/mL
same,Activity,[8],151.2 ng/mL
CCn1c(=O)ccc2cc(COc3cc(F)cc(C4(OC)CCOCC4)c3)ccc21,Activity,[1],4.5 ng/mL
COc1cc(/C=C2\CCn3c2nc2ccccc2c3=O)cc(OC)c1OC(C)=O,Activity,[1],13.5 ng/mL
same,Activity,[2],Non-toxic
same,Activity,[3],inactive
same,Activity,[4],2486.9
same,IC50,[5],4200 nM
same,IC50,[9],200 nM
same,Activity,[6],18.6 nmol/mL
same,Activity,[13],Dose-dependent effect
same,IC50,[14],600 nM
same,Activity,[7],6.7 ng/mL
same,Activity,[8],143.4 ng/mL
